Laboratory results from ChEMBL document CHEMBL4017509, “A Dual Modulator of Farnesoid X Receptor and Soluble Epoxide Hydrolase To Counter Nonalcoholic Steatohepatitis” (J Med Chem, 2017).
pEC50, pIC50: −log10 of the molar value. Active and inactive are the calls of the source. No cut-off for these calls is given here.

What was measured:
Bile acid receptor [1] = biological target: T1, Bile acid receptor (Homo sapiens, UniProt Q96RI1); assay: Transactivation of FXR in human HepG2 cells assessed as CYP7A1 mRNA expression at 3 uM after 8 to 16 hrs by SYBR green based qRT-PCR analysis relative to DMSO control; assay type: ADME, cell-based
T1 sequence (Q96RI1 whole entry): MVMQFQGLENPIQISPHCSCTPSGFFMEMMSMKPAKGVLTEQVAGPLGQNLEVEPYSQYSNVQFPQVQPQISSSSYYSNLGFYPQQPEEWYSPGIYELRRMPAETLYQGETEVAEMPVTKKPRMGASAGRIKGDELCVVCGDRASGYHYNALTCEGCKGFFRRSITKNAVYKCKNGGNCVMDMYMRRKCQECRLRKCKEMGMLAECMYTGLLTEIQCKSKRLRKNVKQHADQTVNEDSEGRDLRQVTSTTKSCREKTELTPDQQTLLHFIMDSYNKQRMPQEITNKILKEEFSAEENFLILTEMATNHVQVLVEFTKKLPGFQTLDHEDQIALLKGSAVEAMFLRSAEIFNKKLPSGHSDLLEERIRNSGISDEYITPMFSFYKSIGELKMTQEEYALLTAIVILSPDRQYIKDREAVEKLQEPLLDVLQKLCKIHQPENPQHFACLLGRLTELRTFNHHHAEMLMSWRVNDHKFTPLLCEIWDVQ
In short: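 HepG2 cells treated 8 or 16 h with compound or 0.1% DMSO, washed in cold PBS, RNA extracted; SYBR Green qRT-PCR in duplicate, ≥4 independent experiments (n = 3 for CD36/FAM3A). ΔΔCt method with GAPDH reference; expression as % of vehicle (100%). Pioglitazone 1 μM used as positive control for the PPARγ genes.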

[2] = biological target: T2, Bifunctional epoxide hydrolase 2 (Homo sapiens) (UniProt P34913); assay: Inhibition of sEH in primary human monocytes-derived macrophages assessed as reduction in LPS-stimulated IL-12p70 release at 10 uM after 16 hrs by cytometric bead array method; assay type: cell-based
T2 sequence (whole entry): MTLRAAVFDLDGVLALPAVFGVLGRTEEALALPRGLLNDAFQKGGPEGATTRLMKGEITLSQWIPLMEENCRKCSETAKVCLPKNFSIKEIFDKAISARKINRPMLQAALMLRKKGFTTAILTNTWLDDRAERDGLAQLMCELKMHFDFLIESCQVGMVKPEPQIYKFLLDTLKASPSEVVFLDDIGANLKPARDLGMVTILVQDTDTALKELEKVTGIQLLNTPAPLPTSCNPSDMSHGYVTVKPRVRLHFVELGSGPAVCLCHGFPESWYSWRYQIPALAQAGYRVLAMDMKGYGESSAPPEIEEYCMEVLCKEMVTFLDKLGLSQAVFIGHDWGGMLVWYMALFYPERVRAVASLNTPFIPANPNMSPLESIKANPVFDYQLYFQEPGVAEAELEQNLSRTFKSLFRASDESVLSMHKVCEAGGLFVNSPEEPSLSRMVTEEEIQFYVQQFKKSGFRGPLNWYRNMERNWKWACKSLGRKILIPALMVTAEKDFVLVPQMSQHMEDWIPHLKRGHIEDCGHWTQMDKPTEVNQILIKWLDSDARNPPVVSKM
In short: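 Blood monocytes isolated by dextran sedimentation and Nycoprep gradient, adherence-selected 1 h, differentiated with GM-CSF 10 ng/mL for 7 days plus IFNγ 10 ng/mL for last 48 h. Stimulated with LPS 100 ng/mL plus compound for 16 h; supernatant IL-10 and IL-12p70 measured by cytometric bead array flow cytometry.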

[3] = biological target: T2, Bifunctional epoxide hydrolase 2 (Homo sapiens); assay: Inhibition of sEH in human HepG2 cells assessed as NF-kappaB mRNA expression at 10 uM after 8 to 16 hrs by SYBR green based qRT-PCR analysis relative to DMSO control; assay type: cell-based
[4] = biological target: T2, Bifunctional epoxide hydrolase 2 (Homo sapiens); assay: Inhibition of sEH in human HuT-78 cells assessed as reduction in Pam3CSK4-stimulated TNFalpha release preincubated for 24 hrs followed by Pam3CSK4 addition measured after 18 hrs by ELISA; assay type: cell-based
In short: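 HuT-78 cells in RPMI 1640 with 10% heat-inactivated FCS, 2.0 × 10^6 cells/well, exposed to compound (0.1% DMSO) for 24 h; medium then replaced with fresh compound plus Pam3CSK4 20 ng/mL for 18 h; supernatant TNFα measured by ELISA (absorbance 450 nm); each concentration repeated independently at least three times.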

[5] = biological target: T3, Bile acid receptor (Homo sapiens) (UniProt Q96RI1); assay: Transactivation of FXR in human HepG2 cells assessed as BSEP mRNA expression at 1 uM after 8 to 16 hrs by SYBR green based qRT-PCR analysis relative to DMSO control; assay type: cell-based
T3 sequence (whole entry): T1 sequence (Q96RI1 whole entry)
In short: (§1)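 HepG2 cells incubated with test compound (0.1 and 1 μM) or 0.1% DMSO for 8 or 16 h, washed in cold PBS, RNA extracted; target mRNA by SYBR Green qRT-PCR, duplicate samples, ≥4 independent experiments; comparative ΔΔCt with GAPDH reference, vehicle set as 100%.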

[6] = biological target: T3, Bile acid receptor (Homo sapiens); assay: Transactivation of FXR in human HepG2 cells assessed as SHP mRNA expression at 1 uM after 8 to 16 hrs by SYBR green based qRT-PCR analysis relative to DMSO control; assay type: cell-based; in short: as §1
[7] = biological target: T3, Bile acid receptor (Homo sapiens); assay: Transactivation of FXR in human HepG2 cells assessed as FGF19 mRNA expression at 1 uM after 8 to 16 hrs by SYBR green based qRT-PCR analysis relative to DMSO control; assay type: cell-based; in short: as §1
[8] = biological target: T2, Bifunctional epoxide hydrolase 2 (Homo sapiens); assay: Inhibition of sEH in human HepG2 cells assessed as NF-kappaB mRNA expression at 1 uM after 8 to 16 hrs by SYBR green based qRT-PCR analysis relative to DMSO control; assay type: cell-based
In short: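 HepG2 cells treated with compound or 0.1% DMSO vehicle; NF-κB mRNA quantified by SYBR Green qRT-PCR, comparative ΔΔCt with GAPDH reference; expressed as % of vehicle (100%).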

[9] = biological target: T3, Bile acid receptor (Homo sapiens); assay: Transactivation of FXR in human HepG2 cells assessed as SREBP1c mRNA expression at 1 uM after 8 to 16 hrs by SYBR green based qRT-PCR analysis relative to DMSO control; assay type: cell-based; in short: as §1
[10] = biological target: T2, Bifunctional epoxide hydrolase 2 (Homo sapiens); assay: Inhibition of sEH in primary human monocytes-derived macrophages assessed as reduction in LPS-stimulated IL-12p70 release at 1 uM after 16 hrs by cytometric bead array method; assay type: cell-based
In short: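 Human blood monocytes isolated by dextran sedimentation/Nycoprep and adherence, differentiated to macrophages with GM-CSF 10 ng/mL for 7 days plus IFNγ 10 ng/mL for final 48 h; stimulated with LPS 100 ng/mL together with compound for 16 h; supernatant IL-12p70 measured by cytometric bead array on flow cytometer.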

[11] = biological target: T3, Bile acid receptor (Homo sapiens); assay: Transactivation of human FXR expressed in human HeLa cells co-expressing BSEP at 50 uM after 24 hrs by dual-glo luciferase reporter gene assay relative to GW4064; assay type: cell-based
In short: (§2)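 HeLa cells in DMEM/10% FCS at 37 °C, 5% CO2; switched to 0.5% charcoal-stripped FCS before calcium phosphate co-transfection with pcDNA3-hFXR, pSG5-hRXR, BSEP promoter–firefly luciferase reporter and pRL-SV40 renilla. Compound in 0.1% DMSO, phenol red-free medium, 24 h.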

[12] = biological target: T4, Bifunctional epoxide hydrolase 2 (Homo sapiens, UniProt P34913); assay: Inhibition of recombinant human sEH using PHOME as substrate preincubated for 30 mins followed by substrate addition measured for 30 mins by fluorescence photometric method; conditions: read-out: IC50
T4 sequence (P34913 whole entry): T2 sequence (whole entry)
In short: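 Recombinant human sEH in Bis-Tris buffer pH 7, 0.1 mg/mL BSA, 0.01% Triton X-100 (final), preincubated 30 min at room temperature with compound (1% DMSO final). PHOME added at 50 μM final; 6-methoxynaphthaldehyde fluorescence read each minute for 30 min.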

Bile acid receptor [13] = biological target: T1, Bile acid receptor; assay: Transactivation of human FXR expressed in human HeLa cells co-expressing BSEP after 24 hrs by dual-glo luciferase reporter gene assay; assay type: cell-based; in short: as §2
[14] = Aqueous solubility of compound at 5 mg after 24 hrs by HPLC analysis; assay type: physicochemical

Q: With `CC(C)c1onc(-c2c(Cl)cccc2Cl)c1COc1ccc(/C=C/c2cccc(C(=O)O)c2)c(Cl)c1` as the compound, how does the Activity (Bile acid receptor [1]) read?
A: 0.03%

Q: For `O=C(Nc1ccc(I)cc1)NC1CCCCC1`, which inhibition [2] is on record?
A: Active

Q: And the inhibition [3]?
A: 22.9%

Q: Which results are given for `CC[C@H]1[C@@H](O)[C@@H]2[C@H](CC[C@]3(C)[C@@H]([C@H](C)CCC(=O)O)CC[C@@H]23)[C@@]2(C)CC[C@@H](O)C[C@@H]12`?
A: inhibition [4]: inactive; Activity [5]: 970%; Activity [6]: 416%; Activity [7]: 640%; inhibition [8]: 29%; Activity [9]: 51%; inhibition [10]: Active

Q: What does the source list for `CC(C)(C)c1ccc(C(=O)NCc2ccc(NC(=O)C(F)(F)F)cc2Cl)cc1`?
A: Emax [11]: 21%; pIC50 [12]: 8.05; pEC50 (Bile acid receptor [13]): 7.85; solubility at 24 h [14]: < 0.1 µg/mL
